The list is not random: actives were taken first. Their share in the collection is about 1.8%.
NR2E3 ag-1 – NR2E3 (human) agonism | Q9Y5X4 | GST-NR2E3/biotin-RetCOR TR-FRET, 1536-well | inhibition of corepressor binding, % at 4.78 µM | actives 0.12% (n = 320,000);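 active means percent inhibition above the cutoff of mean plus 3 SD of all tested compounds, set per screening campaign, cut at about 20% in these data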;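 further: 0% = DMSO wells and 100% = biotin wells as full block of FRET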
Target sequence (Q9Y5X4 whole entry, looked up): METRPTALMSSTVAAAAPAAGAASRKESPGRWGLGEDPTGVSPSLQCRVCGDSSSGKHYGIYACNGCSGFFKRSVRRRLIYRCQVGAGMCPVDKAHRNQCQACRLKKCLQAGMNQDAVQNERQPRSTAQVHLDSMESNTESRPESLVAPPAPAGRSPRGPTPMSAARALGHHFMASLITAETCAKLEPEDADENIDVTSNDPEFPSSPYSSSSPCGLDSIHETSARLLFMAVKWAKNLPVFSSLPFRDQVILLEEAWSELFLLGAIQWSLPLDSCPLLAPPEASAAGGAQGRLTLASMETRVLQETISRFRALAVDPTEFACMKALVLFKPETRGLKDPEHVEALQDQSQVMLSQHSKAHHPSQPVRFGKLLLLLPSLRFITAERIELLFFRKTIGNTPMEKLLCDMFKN
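Test system – NR2E3–RetCOR corepressor complex · Quantity – NR2E3 fusion 1.35 nM · Buffer or medium – Tris pH 7.5 · Incubation – Compound–protein incubation for 5 h at 4 °C · Technique – TR-FRET, Eu(K)-anti-GST donor, streptavidin-D2 acceptor, ex 340, em 617/671 nm · Evaluation – percent inhibition of 671/617 nm emission ratio versus biotin and DMSO controls · Plate – 1536-well format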
NR2E3 ag-2 – agonists of human NR2E3 nuclear receptor. Q9Y5X4. CHO-S Gal4-NCOR/VP16-NR2E3 two-hybrid, luciferase. inhibition of corepressor binding, % at 3.98 µM. actives 0.35% (n = 360,000). AID 602229;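 active means inhibition above the mean of all tested compounds plus 3 SD, cut at about 70% in these data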;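 further: 0% = DMSO with NR2E3 transfected cells and 100% = cells lacking NR2E3 construct; higher means lower luciferase signal from less NR2E3 corepressor binding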
GalR3 antagonist – antagonists of human GalR3. inhibition, % at 3 µM. O60755. actives 0.44% (n = 360,000). HEK293 GalR3-CNG cAMP membrane potential fluorescence; galR3 body fused to GalR1 C-terminus. AID 651719;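 active means inhibition above the screen-wide average plus 3 SD, cut at about 13% in these data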;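 further: forskolin and galanin both at EC90 stimulate the cells; cAMP rise reported by CNG channel membrane potential dye signal; 0% = forskolin plus galanin with DMSO and 100% = forskolin alone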
Target sequence (O60755 1-299 limits assumed): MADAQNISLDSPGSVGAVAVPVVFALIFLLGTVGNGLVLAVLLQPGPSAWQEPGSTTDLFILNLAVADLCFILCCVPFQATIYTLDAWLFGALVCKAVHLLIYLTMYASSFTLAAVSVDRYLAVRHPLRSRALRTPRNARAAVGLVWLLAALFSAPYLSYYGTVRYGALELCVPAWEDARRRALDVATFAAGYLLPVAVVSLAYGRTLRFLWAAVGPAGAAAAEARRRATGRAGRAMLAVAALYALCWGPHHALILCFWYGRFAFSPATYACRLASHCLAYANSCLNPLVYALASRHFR
697 NFkB inh – lowers PMA/ionomycin-induced NF-kB signal in 697 B cells. 697 B-cell NF-kB luciferase reporter, 16 h. AID 435022. actives 0.33% (n = 330,000). inhibition, % at 4 µM; in the data active means inhibition above about 35%
Gli-Sufu antag – antagonists of Gli-Sufu signaling. Sufu-KO-LIGHT fibroblasts, Gli luciferase reporter luminescence. inhibition, % at 5 µM. actives 0.74% (n = 340,000);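 active means inhibition above about 55%, limit read from the data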;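 further: 0% = DMSO-treated cells and 100% = wells with medium but no cells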
Jurkat NFkB inh – inhibitors of the PMA/ionomycin-induced NF-kB reporter in Jurkat cells | PMA/ionomycin-induced NF-kB luciferase reporter, luminescence | actives 0.53% (n = 330,000) | inhibition, % at 4 µM | AID 435003; in the data active means inhibition above about 50%
Gli-Sufu confirm – confirmation of Gli-SUFU pathway antagonists | shares compounds with Gli-Sufu antag | Sufu-KO-LIGHT cells, Gli luciferase reporter, luminescence | inhibition, % at 5 µM | actives 40% (n = 2,500) | AID 602428;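 active means mean inhibition at 5 µM reaching about 45%, limit read from the data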;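 further: plate controls were DMSO-treated cells for no effect and wells lacking cells for full effect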
Gli cytotox – cytotoxic in Gli-SUFU antagonist counter-screen | shares compounds with Gli-Sufu antag | Sufu-KO-LIGHT cells cytotoxicity, ATP luminescence | cytotoxicity, % at 5 µM | actives 32% (n = 2,500) | AID 651994;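 active means mean cytotoxicity at 5 µM above about 25%, limit read from the data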;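 further: cells exposed to compound overnight for roughly 16 to 18 hours; plate controls were DMSO wells with cells for no effect and medium without cells for full effect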
Wnt3a cs – inhibits Wnt3a reporter, counter-screen for Gli-SUFU antagonists. shares compounds with Gli-Sufu antag. Wnt-LIGHT cells, Wnt3a-driven luciferase reporter, luminescence. inhibition, % at 6.25 µM. actives 20% (n = 2,500). AID 651995;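 active means mean inhibition above about 25%, limit read from the data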
Starred values were filed as active, the others as inactive; x = not tested or not shown.

SMILES | NR2E3 ag-1 | NR2E3 ag-2 | GalR3 antagonist | 697 NFkB inh | Gli-Sufu antag | Jurkat NFkB inh | Gli-Sufu confirm | Gli cytotox | Wnt3a cs
Cc1cccc2cc(-c3ccccc3)c(-c3ccccc3)c[n+]12 | 3 | -23 | 2 | x | 62* | x | 52* | 29* | -34
Cc1cc(C(=O)COC(=O)c2ccccc2NCCO)c(C)n1CC1CCCO1 (stereo not drawn) | 1 | 13 | -2 | -47 | 23 | -23 | x | x | x
Cc1onc(-c2c(F)cccc2Cl)c1-c1ncc(-c2ccc(Cl)cc2)o1 | x | x | 2 | x | x | x | x | x | x
CCN(CC)S(=O)(=O)c1ccc(C)c(NC(=S)N2CCN(Cc3ccc4c(c3)OCO4)CC2)c1 | 1 | -4 | -6 | -18 | 64* | 27 | 43 | 24 | 7
Cc1ccc(-n2c(C)nn(CCOc3ccccc3)c2=O)cc1 | 4 | -104 | -1 | -57 | -39 | -42 | x | x | x
CSc1ccc(-c2nc(CSCC(=O)NCCCN3CCOCC3)c(C)o2)cc1 | -1 | 46 | -2 | -6 | 14 | -5 | x | x | x
CCOC(=O)c1c(O)c2c([nH]c1=O)CCCC2 | 2 | -27 | -5 | 14 | 6 | 0 | x | x | x
COC(=O)Cc1nnn2c1[C@H](C)[C@H](c1cccc(OC)c1OC)OCC2 | x | x | -6 | x | x | x | x | x | x
O=C(N/N=C\c1cc2c(cc1Cl)OCO2)c1cccnc1 | 5 | -14 | 1 | -13 | -15 | -2 | x | x | x
O=C(COc1ccc(Br)cc1)NCCCNC(=O)c1cccnc1 | -1 | -7 | 1 | -48 | 59* | 5 | 26 | -1 | -10
NC(=O)c1sc2nc3c(c(-c4ccco4)c2c1N)CCC3 | 11 | 0 | -6 | 11 | -25 | 1 | x | x | x
N#CCC1(O)C(=O)Nc2ccccc21 (stereo not drawn) | x | x | -4 | x | x | x | x | x | x
CN1CCCCC(NC(=O)CCl)C1=O (stereo not drawn) | x | x | -5 | x | x | x | x | x | x
CC(C)(C)[C@H]1COC(=O)[C@H](NC(=O)OCC2c3ccccc3-c3ccccc32)C/C=C\C[C@@H](CC(=O)N(CCO)Cc2ccccc2)C(=O)N1 | x | -7 | -7 | -16 | 58* | -5 | 52* | 14 | -40
CC[N+]1=C(C)C(C)(C)c2cc(C)ccc21 | -1 | 26 | -5 | -37 | 57* | 37 | 45* | 17 | -3
Cc1ccc(-c2c[n+](Cc3ccc(Cl)cc3)c3n2CCC3)cc1 | 2 | 2 | 2 | -9 | 79* | 24 | 81* | 33* | 19
CCOc1ccc(NC(=O)CCNS(=O)(=O)c2ccc3c(c2)oc(=O)n3C)cc1 | 3 | -26 | 4 | -2 | -11 | 0 | x | x | x
COc1cccc(C(=O)Nc2cc(C(=O)NCc3ccc(C)cc3)ccc2N2CCC3(CC2)CC(c2ccccc2)=NO3)c1 | 7 | -55 | -5 | 0 | 24 | 13 | x | x | x
CCCC(=O)NC(c1ccccc1)c1ccc2cccnc2c1O (stereo not drawn) | 0 | 6 | 3 | -38 | -11 | 39 | x | x | x
CCOC(=O)NC1CCc2cc(OC)c(OC)c(OC)c2-c2ccc(SC)c(=O)cc21 (stereo not drawn) | x | 25 | 3 | x | 55* | x | 56* | 68* | 26*
COc1ccc2ccccc2c1CN(C)Cc1ccccc1 | 3 | 13 | -13 | 3 | 83* | 0 | 18 | 14 | -7
Cc1ccc(S(=O)(=O)NCc2ccccc2)cc1C(=O)NC(C)c1ccc(S(N)(=O)=O)cc1 (stereo not drawn) | x | -16 | -5 | 14 | -4 | 5 | x | x | x
CC(=O)N1C[C@@H](CN2C(=O)CCC2=O)[C@@H]2C[C@H]1c1ccccc1N2C | x | x | -4 | x | x | x | x | x | x
N/C(=N/O)c1ccccc1N1CCC(Cc2ccccc2)CC1 | -1 | -9 | -4 | 21 | 78* | -3 | 74* | 36* | -25
Cn1nc(CC(=O)NCc2cccc3ccccc23)c2ccccc2c1=O | 2 | 26 | 3 | -4 | 28 | 1 | x | x | x
SMILES | NR2E3 ag-1 | NR2E3 ag-2 | GalR3 antagonist | 697 NFkB inh | Gli-Sufu antag | Jurkat NFkB inh | Gli-Sufu confirm | Gli cytotox | Wnt3a cs
CC(C)C(NS(=O)(=O)c1cccc2nsnc12)C(=O)NC1CCCCC1C (stereo not drawn) | -4 | 14 | x | 8 | 58* | 23 | 28 | 4 | -9
COc1cc(/C=N\NC(=O)c2ccc(Cn3nc([N+](=O)[O-])c(Cl)c3C)o2)ccc1O | -3 | -45 | -2 | 10 | 11 | -4 | x | x | x
Cc1ccc(C(=O)O)cc1NC(=O)Nc1ccc2c(c1)OCO2 | 2 | 1 | -3 | 6 | 56* | -4 | -3 | 18 | -54
Cc1ccc(S(=O)(=O)Nc2cccc(C(=O)NCC(c3ccco3)N3CCCC3)c2)cc1F (stereo not drawn) | 0 | -3 | -4 | 8 | 32 | 6 | x | x | x
Cc1ccc(S(=O)(=O)Nc2ccc(-n3c(C)nc4ccccc4c3=O)cc2)cc1 | 0 | 13 | 2 | -17 | 82* | -6 | 20 | 21 | -10
Cc1ccccc1NC(=S)N(CCc1c(C)[nH]c2ccc(F)cc12)Cc1ccncc1 | 0 | -15 | -3 | 3 | 59* | -4 | 18 | 26* | -28
Cn1c(CNC(=O)c2ccco2)nnc1SCC(=O)Nc1ccc(Cl)cc1 | -3 | 8 | -1 | 18 | 97* | -2 | 24 | -9 | -12
CCN(CC(=O)Nc1ccc(NC(C)=O)cc1)C(=O)/C=C/c1ccc([N+](=O)[O-])cc1 | -4 | -18 | -2 | 33 | -3 | 3 | x | x | x
COC(=O)CNC(=O)CNC(=O)c1nn(-c2ccc(OC)c(OC)c2)c(=O)c2ccccc12 | -1 | 10 | -8 | 8 | 52 | -5 | 10 | -4 | 10
C[C@@H]1ON(C)[C@H]2C[C@H]3c4[nH]c5c(-c6cccc(F)c6)cccc5c4CCN3C(=O)[C@@H]12 | x | x | -7 | x | x | x | x | x | x
COc1ccc2ccccc2c1/C=N/NC(=O)c1sc(N)c(C#N)c1C | 0 | 6 | 0 | x | 9 | x | x | x | x
Cc1cccc(N(CC(=O)NCc2ccc(F)cc2)C(=O)c2csnn2)c1C | -3 | 8 | -3 | 25 | 0 | -3 | x | x | x
CC(=O)N[C@@H](Cc1c[nH]c2ccccc12)C(=O)OCC(=O)Nc1ccc(Cl)c(S(=O)(=O)N(C)C)c1 | 4 | 16 | 4 | -17 | -6 | -5 | x | x | x
OC(c1cc(C(F)(F)F)nc2c(C(F)(F)F)cccc12)C1CCCCN1 (stereo not drawn) | 4 | 14 | -4 | -10 | 4 | 15 | x | x | x
CC1CCCN(C(=O)c2cn(-c3ccccc3)nc2-c2cccnc2)C1 (stereo not drawn) | 2 | -14 | -5 | 16 | 2 | 9 | x | x | x
O=C(COc1cc2oc(=O)c3c(c2cc1Cl)CCC3)NCc1ccccn1 | 4 | 5 | x | 0 | 13 | -3 | x | x | x
CCOc1cccc(/C=N/NC(=O)c2cccnc2)c1O | 3 | -13 | -1 | -32 | 59* | 6 | 30 | 15 | 33*

Source: PubChem BioAssay
